In series [1] the test system is Escherichia coli. Kind of series: Antibacterial activity against Escherichia coli DH5[alpha] after 18 hrs by broth microdilution method. In kind it is functional. The method in brief:
(§1)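 Bacteria grown to mid-log phase in LB medium at 37 °C. Peptides 2-fold serially diluted from 200 μM to 1.56 μM and mixed 1:1 with inoculum of 10^6 CFU per mL. Incubation 18 h at 35 °C. MIC is the lowest concentration giving complete growth inhibition by visual inspection […].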
In general terms: Dilution methods test growth across graded concentrations, often in twofold steps.

Series [2] has as its system Escherichia coli. Kind of series: Antibacterial activity against Escherichia coli NBRC 3972 after 18 hrs by broth microdilution method. The settings on record: NBRC 3972, 18 h. It is filed as functional. The method in brief:
as §1

The next series relates to Staphylococcus aureus. The series is described as follows: Antibacterial activity against Staphylococcus aureus after 18 hrs by broth microdilution method. In kind it is functional. The method in brief:
as §1

A further series relates to Proteus vulgaris. Kind of series: Antibacterial activity against Proteus vulgaris NBRC 3045 after 18 hrs by broth microdilution method. To be noted: NBRC 3045, 18 h. In kind it is functional. In short, it runs like this:
as §1

The test system of a further series is Erythrocyte. The series is described as follows: Hemolytic activity in human RBC after 3 hrs. It is filed as ADME, cell-based. In short, it runs like this: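 Human red blood cells from Japanese Red Cross volunteers, washed three times and resuspended in PBS. Mixed 1:1 with diluted peptide and incubated 3 h at 37 °C. After centrifugation, supernatant absorbance read at 535 nm. Triton X-100 and M-lycotoxin served as positive controls.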

In the next series the test system is Pseudomonas aeruginosa. Kind of series: Antibacterial activity against Pseudomonas aeruginosa NBRC 13725 after 18 hrs by broth microdilution method. In kind it is functional. To be noted: NBRC 13275, 18 h, in the assay text read “NBRC 13275” for “NBRC 13725”. The method in brief:
as §1

The test system of series [3] is Staphylococcus epidermidis. The series is described as follows: Antibacterial activity against Staphylococcus epidermidis after 18 hrs by broth microdilution method. In kind it is functional. The method in brief: as §1
Series [4] has as its system TIG-3. Kind of series: Cytotoxicity against human TIG3 at 100 uM after 72 hrs by WST-8 assay. It is filed as cell-based. The settings on record: tig-3, 72 h. The method in brief: (§2)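 Human normal fibroblast TIG-3 cells kept in DMEM with 10% FBS and 100 μg ml–1 kanamycin. Seeded at 5 × 10^3 cells per well, treated 24 h later for 72 h. WST-8 reagent then added for 0.5 h at 37 °C, 5% CO2, and absorbance read at 450 nm. Means ± SD, n = 4.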

For another series, the system named is Lipid bilayer. The series is described as follows: Induction of membrane disruption in PG/CL/PE unilamellar vesicles assessed as increase in carboxyfluorescein leakage at 6.25 uM by fluorescence assay. The method in brief: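 E. coli-mimic liposomes of PG/CL/PE (2 : 1 : 7, w/w) loaded with 50 mM carboxyfluorescein in 20 mM Tris-HCl, pH 7.4; free dye removed by Sephadex G-50 gel filtration. Peptide added at 6.25 μM and leakage read by fluorescence. Release (%) = (Fobs−F0)/(F100−F0) × 100, with 100% set by Triton X-100.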

In series [5] the test system is TIG-3. Kind of series: Cytotoxicity against human TIG3 at 1 to 100 uM after 72 hrs by WST-8 assay. In kind it is cell-based. To be noted: tig-3, 72 h. In short, it runs like this: as §2
A general note: Formazan colour is commonly taken as a measure of viable cells.

Calls of active or inactive are those of the source. The calls are words filed in the database; no cut-off is given here. Some results are limits rather than exact numbers.

Data on five substances can be found in ChEMBL document CHEMBL4334429, “Rational design of novel amphipathic antimicrobial peptides focused on the distribution of cationic amino acid residues” (Medchemcomm, 2019).

Consider H-GIGKFLHSAKKFGKAFVGEIMNS-NH2, for which the MIC (commonly the least concentration at which growth counts as inhibited) was 3.12 µM in the series with Escherichia coli [1]; 3.12 µM against Escherichia coli [2]; 100 µM with Staphylococcus aureus; more than 100 µM in the series with Proteus vulgaris; 12.5 µM in the series on Pseudomonas aeruginosa; 25 µM in series [3]. In the series on Erythrocyte, the IC50 (usually the concentration that inhibits the measured activity by half) was more than 100 µM.
The substance H-IWLTALKFLGKHAAKHLAKQQLSKL-NH2 yielded a half-maximal inhibitory concentration (IC50) in the series on Erythrocyte of 0.78 µM.
For the substance H-KKKKKKKKKGGGLLALLALLA-NH2, the minimum inhibitory concentration (MIC) in the series with Escherichia coli [1] is 12.5 µM; in the series on Escherichia coli [2] it was 6.25 µM; in the series on Staphylococcus aureus it was 12.5 µM; against Proteus vulgaris it was more than 100 µM; in the series on Pseudomonas aeruginosa, 6.25 µM; in [3], 6.25 µM. Also, the IC50 in the series with Erythrocyte is 25 µM. For the same substance, the Activity result with TIG-3 [4] is recorded as “Toxic”. For the same substance, the outcome with Lipid bilayer was Active.
For the substance H-KKKLAKLKLGAKLKLKGKLGA-NH2, the MIC against Escherichia coli [1] is 25 µM; with Escherichia coli [2], 12.5 µM; in the series on Staphylococcus aureus it was 100 µM; with Proteus vulgaris, more than 100 µM; against Pseudomonas aeruginosa, 3.12 µM; in [3], 6.25 µM. Moreover, the Activity result with TIG-3 [5] was “Non-Toxic”. Besides, in the series with Erythrocyte, the IC50 was determined as 100 µM. Moreover, in the series with Lipid bilayer, the outcome was Active.
Turning to H-KLLKKAGKLLKKAGKLLKKAG-NH2, the MIC in the series with Escherichia coli [1] is 3.12 µM; against Escherichia coli [2], 3.12 µM; in the series with Staphylococcus aureus, 12.5 µM; in the series with Proteus vulgaris it was more than 100 µM; in the series on Pseudomonas aeruginosa it was 1.56 µM; in series [3], 1.56 µM. Also, in the series on TIG-3 [5], the Activity entry is “Non-Toxic”. The IC50 with Erythrocyte was more than 100 µM. Further, the result with Lipid bilayer was Active.
